# Screening results deposited in PubChem BioAssay by Johns Hopkins Ion Channel Center.
# Compounds with a hit are over-represented: about 3.5% of the library has one in this group of screens.
# MrgX1 antag = antagonists of human MrgX1 receptor; Q96LB2; B-score at 10 µM; 310,000 compounds, 1.3% hits; MRGX1-HEK293 calcium flux, Fluo-4, BAM8-22 antagonism; stronger effect = lower value; AID 588676;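 active = calcium-response B-score plate-corrected more than 3 library SD below zero, starting fluorescence within 5 deviations, no agonist response on first addition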;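 also: peak minus trough fluorescence over baseline after final BAM8-22 challenge near maximal dose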
# Target sequence (Q96LB2 whole entry, looked up): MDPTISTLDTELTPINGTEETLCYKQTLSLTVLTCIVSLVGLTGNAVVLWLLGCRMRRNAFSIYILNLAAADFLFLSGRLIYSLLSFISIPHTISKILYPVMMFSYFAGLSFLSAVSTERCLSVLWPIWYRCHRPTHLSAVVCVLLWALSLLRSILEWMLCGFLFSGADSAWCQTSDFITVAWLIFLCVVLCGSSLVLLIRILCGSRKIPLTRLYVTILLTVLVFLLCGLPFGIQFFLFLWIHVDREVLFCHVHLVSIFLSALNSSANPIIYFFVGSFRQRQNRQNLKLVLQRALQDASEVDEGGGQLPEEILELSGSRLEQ
# MrgX1 agonist = activates human MrgX1 receptor signaling | MrgX1-HEK293 cells, Fluo-4 calcium fluorescence, agonist mode; stronger effect = higher value | B-score at 10 µM | 310,000 compounds, 0.44% hits;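 active = calcium response B-score plate-corrected fluorescence ratio at least 3 library SD, with starting fluorescence B-score inside 5 SD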
#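 Test system: HEK293 cells stably expressing human MrgX1 receptor; amount: 15,000 cells per well; doses: compound delivered in addition one of three; times: overnight plating before 1 h dye loading; detection: Fluo-4 NW calcium-flux fluorescence, kinetic read; read-out basis: B-scored fluorescence response ratio; controls: positive and negative controls per plate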
# MrgX1 allo act = allosterically activates human MrgX1 receptor signaling; B-score at 10 µM; AID 588675; MrgX1-HEK293, Fluo-4 calcium flux, FDSS; stronger effect = higher value; Q96LB2; 310,000 compounds, 0.63% hits;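 active = plate-corrected calcium response at least 3 library SD above typical, normal starting fluorescence, not activating the receptor alone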;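 also: compound read alongside a low EC10 to EC30 dose of BAM8-22 agonist; peak minus trough fluorescence over baseline measured at the second addition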
# RGS4 block = human RGS4 inhibition; B-score at 10 µM; P49798; HEK293 M3R/RGS4 inducible, Fluo-4 calcium flux; stronger effect = higher value; triggered by carbachol at its EC20; 310,000 compounds, 0.45% hits;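 active = B-score, a plate-corrected calcium signal, over three deviations above library mean, with baseline fluorescence within five deviations of library mean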;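 also: RGS4 expression induced by doxycycline in cells with stable M3 receptor; B-score is computed from the integrated fluorescence ratio over baseline after carbachol; higher B-score means a larger calcium signal and so more RGS4 inhibition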
# Target sequence (P49798 whole entry, looked up): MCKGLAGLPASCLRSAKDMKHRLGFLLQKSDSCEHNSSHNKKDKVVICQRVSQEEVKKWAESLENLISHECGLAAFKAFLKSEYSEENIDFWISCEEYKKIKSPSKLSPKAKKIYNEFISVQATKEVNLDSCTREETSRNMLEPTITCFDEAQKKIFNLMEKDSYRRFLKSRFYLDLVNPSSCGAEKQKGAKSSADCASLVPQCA
# RGS4 act = RGS4 potentiation or activation | HEK293 M3R/inducible RGS4, carbachol calcium flux Fluo4; stronger effect = lower value | B-score at 10 µM | 310,000 compounds, 0.92% hits | AID 463111;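 active = B-score of the integrated calcium signal more than 4 SD below the library mean, with starting fluorescence not abnormally high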;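 also: negative B-score means reduced calcium response which marks RGS4 activation or potentiation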
#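 Assay system: HEK293 FlpIn-TREx cells, stable M3R, doxycycline-inducible RGS4 / Probe or stimulus: carbachol, ECmax concentration / Times: overnight RGS4 induction, 30 min dye load 37 °C, 20 min compound RT / Signal: kinetic calcium fluorescence imaging with Fluo4-AM dye, 2 µM / Measure: Agonist-evoked peak-minus-minimum fluorescence over baseline, integrated ratio, B score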
# MrgX1 antag conf = human MrgX1 receptor antagonism, re-confirmation screen | shares compounds with MrgX1 antag | AID 602420 | remaining BAM8-22 calcium response % of control (stronger effect = lower value), % at 10 µM | 2,300 compounds, 19% hits | MrgX1-HEK293, BAM8-22 calcium flux, Fluo-4; stronger effect = lower value;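 active = remaining agonist calcium response no higher than 100% minus 3 SD of agonist-only control wells, with starting fluorescence near control levels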;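 also: agonist BAM8-22 given at a near maximal EC90 to ECmax level; peak minus minimum fluorescence divided by baseline after agonist addition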
# HEK293 Ca flux = MrgX1 antagonist counter-screen hit in parental HEK293 cells; shares compounds with MrgX1 antag; fluorescence ratio F(max-min)/F0 at 10 µM; AID 624111; Fluo-4 calcium fluorescence, FDSS; 4,000 compounds, 2% hits;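 active = duplicate-averaged calcium fluorescence ratio at least three times the standard deviation of buffer wells, a nonspecific response in parental cells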
# HEK293 Ca counter = MrgX1 allosteric activator counter-screen hit in parental HEK293 cells | parental HEK293 calcium flux, Fluo-4 fluorescence ratio; stronger effect = higher value | fluorescence ratio F(max-min)/F0 at 10 µM | 4,000 compounds, 0.4% hits | AID 624114 | shares compounds with MrgX1 antag;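 active = calcium fluorescence ratio, averaged over duplicates, at least 3 SD of the buffer-well ratio, meaning a nonspecific response in receptor-free cells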;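 also: untransfected parental HEK293 lacking MrgX1 used as counterscreen for MrgX1 allosteric activators; fluorescence change taken during the second addition on a kinetic imager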
# HEK293 Ca cntr2 = counter-screen for MrgX1 activators: effect in parental HEK293 cells; shares compounds with MrgX1 antag; Fluo-4 calcium fluorescence (FDSS); stronger effect = higher value; fluorescence ratio F(max-min)/F0 at 10 µM; 4,000 compounds, 8.7% hits;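 active = calcium fluorescence ratio at least three times the spread of buffer wells, meaning a non-specific response in parental cells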
# An asterisk follows results filed as active; i = inactive; nt = no result shown.
SMILES,MrgX1 antag,MrgX1 agonist,MrgX1 allo act,RGS4 block,RGS4 act,MrgX1 antag conf,HEK293 Ca flux,HEK293 Ca counter,HEK293 Ca cntr2
CC(=O)COc1coc(CN2CCN(c3ccc(F)cc3)CC2)cc1=O,i,i,i,i,i,nt,nt,nt,nt
CCOc1ccc(CCNS(=O)(=O)c2cccc3nsnc23)cc1OCC,i,i,i,i,i,nt,nt,nt,nt
CC(C)N(C(=O)CN1CCC(c2nc3ccccc3[nH]2)CC1)C(C)C,i,i,i,i,i,nt,nt,nt,nt
Cc1ccc(N2C(=O)c3ccccc3NC2C(C)Cc2ccc3c(c2)OCO3)cc1 (centres undefined),-5.13*,i,i,i,i,i,i,i,i
COc1cccc2c(=O)c(C(=O)O)c[nH]c12,i,i,i,i,i,nt,nt,nt,nt
Cc1ccc(S(C)(=O)=O)cc1C(=O)NC(C)C1CC2CCC1C2 (centres undefined),i,i,i,i,i,nt,nt,nt,nt
Cc1ccc(NC(=O)Nc2ccc(F)c(Cl)c2)cc1,-6.84*,i,i,i,i,61.8%*,i,i,i
CN(CC(=O)Nc1ccccc1Br)C(=O)c1cccn1C,i,i,i,i,i,nt,nt,nt,nt
Cc1nn(Cc2ccccc2)c(Cl)c1/C=C/C(=O)OCC(=O)NC(C)C(C)C (centres undefined),i,i,i,i,i,nt,nt,nt,nt
FC(F)Oc1ccc(NC(=S)NCc2cccnc2)cc1,-6.2*,i,i,i,i,82.7%*,i,i,i
CCOC(=O)C1CN(S(=O)(=O)c2ccc(C)cc2)c2cc(S(=O)(=O)CC)ccc2O1 (centres undefined),-4.83*,i,i,i,i,i,i,i,i
COc1ccc2[nH]c(C)cc(=O)c2c1,i,i,i,i,i,nt,nt,nt,nt
COc1ccc(C2CC(C(F)(F)F)n3nc(C(=O)O)c(Cl)c3N2)cc1OC (centres undefined),-4.54*,i,i,i,i,i,i,i,i
CCC(CC)C(=O)Nc1cccc(C(=O)Nc2ccc3c(c2)OCO3)c1,-6*,i,i,i,i,i,i,i,i
Cc1ccc2c(c1)nnn2C1CCN(S(=O)(=O)c2ccc(C(=O)NC3CCCC3)cc2)CC1,i,i,i,i,i,nt,nt,nt,nt
COc1ccc(CC(=O)N(C)C2CCCCC2)cc1S(=O)(=O)N1CCOCC1,-4.61*,i,i,i,i,i,i,i,i
O=C(Nc1ccnn1C1CCN(CC(O)CO)CC1)C1CCCC1 (centres undefined),i,i,i,i,i,nt,nt,nt,nt
CCc1cccc(CC)c1NC(=O)CN1CC(C)SC1=NC1CCCCC1 (centres undefined),i,i,i,i,i,nt,nt,nt,nt
O=C(NCCCC1CCCC1)C1CCC(=O)N(Cc2cccc(C(F)(F)F)c2)C1 (centres undefined),i,i,i,i,i,nt,nt,nt,nt
N#CCc1nn(-c2ccccc2)c2ncnc(N)c12,i,i,i,i,i,nt,nt,nt,nt
Cc1cc(C)cc(N2C(=O)C3CC=CCC3C2=O)c1 (centres undefined),-5.22*,i,i,i,i,i,i,i,i
COc1cccc(NC(=O)CN(C)C(=O)c2ccc(OCc3ccccc3)c(OC)c2)c1,i,i,i,i,i,nt,nt,nt,nt
O=C1CC(N2CCN(Cc3ccc(Cl)cc3)CC2)C(=O)N1CCc1ccccc1 (centres undefined),i,i,i,i,i,nt,nt,nt,nt
Cc1ccc2occ(/C=N/NC(=O)c3ccc(O)cc3)c(=O)c2c1,i,i,i,i,i,nt,nt,nt,nt
O=C(c1ccccc1-c1ccccc1)N1CCCCC1,-5.21*,i,i,i,i,i,i,i,i
SMILES,MrgX1 antag,MrgX1 agonist,MrgX1 allo act,RGS4 block,RGS4 act,MrgX1 antag conf,HEK293 Ca flux,HEK293 Ca counter,HEK293 Ca cntr2
c1ccc(Nc2ccccc2Nc2ccccn2)nc1,-4.72*,i,i,i,i,78.4%*,i,i,i
Cc1ccc(-c2cc(C(=O)NC3=NCCS3)c3ccccc3n2)cc1C,-4.92*,i,i,i,i,i,i,i,i
Cn1c(CNc2ccccc2)nc2ccccc21,-6.93*,i,i,i,i,84.9%*,i,i,i
CC(C)(C)c1ccc(C(=O)N2CCC(C(=O)NCc3ccncc3)CC2)cc1,-5.15*,i,i,i,i,i,i,i,i
O=C(c1ccco1)N1CCN(C(=O)c2ccccc2Oc2ccccc2)CC1,-4.63*,i,i,i,i,79.5%*,i,i,i
COc1ccc(NC(=O)N2CCN(S(C)(=O)=O)CC2)c(OC)c1,i,i,i,i,i,nt,nt,nt,nt
O=C(O)C1Sc2[nH]c(=O)sc2C2c3cc(Cl)ccc3OC(=O)C12 (centres undefined),i,i,i,i,i,nt,nt,nt,nt
O=C(c1ccccc1)c1c(O)nc(-c2ccccc2)n(-c2ccccc2)c1=O,-7.97*,i,i,i,i,i,i,i,i
COc1ccccc1C(=O)N1CCN(CCc2ccccc2)CC1,-5.38*,i,i,i,i,i,i,i,i
Cc1ccc(C(c2nnnn2C2CCCC2)N2CCN3CCCC3C2)cc1 (centres undefined),-6.42*,i,i,i,i,i,i,i,i
CC(C)c1cc(O)c(-c2ccccc2)c(=O)n1-c1ccc(Cl)cc1,i,i,i,i,i,nt,nt,nt,nt
COc1cc(C)c(CN2CCC(n3nccc3NC(=O)C3CC3)CC2)cc1C,i,i,i,i,i,nt,nt,nt,nt
Cc1cc(C)n2nc3ccccc3c2n1,i,i,i,i,i,nt,nt,nt,nt
CCOc1ccc(S(=O)(=O)Nc2ccc(S(=O)(=O)N3CCCC3)cc2)cc1,i,i,i,i,i,nt,nt,nt,nt
